From PubChem BioAssay
Rows were chosen to be rich in hits. Some 2.6% of all compounds tested hit in one or more screens of this group.
MEKK2mut PB1 HTS: MEK5 binding signal on mutant MEKK2 PB1, primary screen, biochemical, multiplex bead flow cytometry, Alexa488-MEK5 | Alexa488-MEK5 binding to MEKK2 mutant | percent response, % at 10 µM | 290,000 tested, 0.35% active | AID 1530, 2009; in the data active = percent response above about 24%, passing the limit was not always enough
MEKK2wt PB1 HTS: modulators of MEK5 binding to wildtype MEKK2, primary screen, biochemical, multiplex bead flow cytometry, Alexa488-MEK5; Alexa488-MEK5 binding to MEKK2 WT; actives lie on both sides; 290,000 tested, 1.1% active; binding response (% of control), % at 10 µM; Mitogen-activated protein kinase kinase kinase 2 (Homo sapiens), Q9Y2U5; in the data active = binding response below about 67% or above about 130%
MEKK3 PB1 HTS: modulators of MEKK3-MEK5 PB1 binding, primary screen, biochemical, wildtype MEKK3, multiplex bead flow cytometry, Alexa488-MEK5. Mitogen-activated protein kinase kinase kinase 3 (Homo sapiens), Q99759. bead-based flow cytometry, Alexa488-MEK5 binding to MEKK3; actives lie on both sides; 0 = blocked by unlabeled MEK5, 100 = vehicle. binding response (% of control), % at 10 µM. 290,000 tested, 1.4% active;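 active = binding response more than 3 SD above or below the average of its plate-row segment, actives on both sides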;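 also: Alexa488 bead fluorescence after subtracting the streptavidin-only scavenger bead signal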
Target sequence (Q99759 whole entry, looked up): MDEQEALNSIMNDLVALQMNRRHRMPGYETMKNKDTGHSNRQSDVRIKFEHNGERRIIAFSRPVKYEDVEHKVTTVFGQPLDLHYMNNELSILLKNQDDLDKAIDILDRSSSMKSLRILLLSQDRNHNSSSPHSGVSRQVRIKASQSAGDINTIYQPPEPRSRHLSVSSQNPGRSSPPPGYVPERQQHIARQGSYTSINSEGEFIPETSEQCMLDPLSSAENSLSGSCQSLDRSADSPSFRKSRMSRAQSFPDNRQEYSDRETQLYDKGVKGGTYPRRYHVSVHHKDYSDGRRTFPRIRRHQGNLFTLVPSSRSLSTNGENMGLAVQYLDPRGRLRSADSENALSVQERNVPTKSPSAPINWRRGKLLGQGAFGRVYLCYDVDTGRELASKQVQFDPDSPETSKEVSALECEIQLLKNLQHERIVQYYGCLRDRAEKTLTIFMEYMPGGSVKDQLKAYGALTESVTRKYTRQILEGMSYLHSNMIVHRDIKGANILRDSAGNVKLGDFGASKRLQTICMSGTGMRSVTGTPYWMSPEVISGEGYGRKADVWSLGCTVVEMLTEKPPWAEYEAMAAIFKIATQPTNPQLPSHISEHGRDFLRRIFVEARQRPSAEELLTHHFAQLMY
Lipid droplet: inhibitors of hepatocyte lipid droplet formation, primary screen, imaging, high-throughput imaging, BODIPY stain | 240,000 tested, 0.4% active | inhibition, % at 6.5 µM | AID 1656, 2009 | AML12 mouse hepatocytes, oleate lipid droplets;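 active = lipid droplet intensity inhibited by at least 50%, with more than 500 cells counted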
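Assay system: AML12 mouse liver cells | Compound dosing: One dose, 6.5 µM compound | Read-out basis: Droplet intensity reduction, % inhibition | Measured by: Fluorescence imaging, 20x objective, two fields per well | Schedule: Overnight treatment with compound plus oleate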
The depositor's hits bear a star; [ ] = remark or other dose.

For CCOC(=O)COc1ccc2c(c1)c(C(C)=O)c(C)n2-c1ccc(OC)cc1 the results were MEKK2mut PB1 HTS 4, MEKK2wt PB1 HTS 105, MEKK3 PB1 HTS 104 and Lipid droplet 15.
For COc1ccccc1CNC(=O)c1ccc(NC2=NC3CS(=O)(=O)CC3S2)cc1 (stereo not drawn) the results were MEKK2mut PB1 HTS 3, MEKK2wt PB1 HTS 103, MEKK3 PB1 HTS 100 and Lipid droplet 6.
For Cc1cc(SCC(=O)c2ccc3c(c2)OCO3)nc2ccccc12 the results were MEKK2mut PB1 HTS 39, MEKK2wt PB1 HTS 38*, MEKK3 PB1 HTS 113 and Lipid droplet -10.
`CC(C)(C)C(=O)/C=c1\s/c(=C\c2ccc(-c3ccc([N+](=O)[O-])cc3)o2)c(=O)n1CC(=O)NC(N)=O` gave MEKK2mut PB1 HTS 396*, MEKK2wt PB1 HTS 241*, MEKK3 PB1 HTS 111 and Lipid droplet -8.
For C/C(=N/NC(=O)CN1CCN(Cc2ccccc2Cl)CC1)c1ccco1 the results were MEKK2mut PB1 HTS 0, MEKK2wt PB1 HTS 102, MEKK3 PB1 HTS 105 and Lipid droplet 9.
`O=C(O)c1c(-c2ccccc2)c2oc3ccccc3c2[nH]c1=O` gave MEKK2mut PB1 HTS 5, MEKK2wt PB1 HTS 105 and MEKK3 PB1 HTS 105.
Screening O=S1(=O)N=C(Nc2ccc(N3CCOCC3)cc2)c2ccccc21 returned MEKK2mut PB1 HTS 48, MEKK2wt PB1 HTS 37*, MEKK3 PB1 HTS 100 and Lipid droplet 11.
Cc1ccc2cc(C3CC(c4cccs4)=NN3S(C)(=O)=O)c(Cl)nc2c1 (stereo not drawn) was read as MEKK2mut PB1 HTS 5, MEKK2wt PB1 HTS -4.0*, MEKK3 PB1 HTS 97 and Lipid droplet 6.
Screening CC1CCCCN1CCNC(=O)c1ccc2c(=O)n(Cc3ccc(Cl)cc3)c(=S)[nH]c2c1 (stereo not drawn) returned MEKK2mut PB1 HTS 33*, MEKK2wt PB1 HTS 169*, MEKK3 PB1 HTS 107 and Lipid droplet -5.
Cc1ccc(-n2c(N)c(C(=O)Nc3c(C)n(C)n(-c4ccccc4)c3=O)c3nc4ccccc4nc32)cc1C was read as MEKK2mut PB1 HTS -13, MEKK2wt PB1 HTS 88, MEKK3 PB1 HTS 97 and Lipid droplet 70*.
For CC(C)CC(=O)Nc1nc2ccc(S(C)(=O)=O)cc2s1 the results were MEKK2mut PB1 HTS 1, MEKK2wt PB1 HTS -11*, MEKK3 PB1 HTS 98 and Lipid droplet 1.
`CCN(CC)CCNC(=O)c1ccc(NC(=O)Nc2cccc3ccccc23)cc1` gave MEKK2mut PB1 HTS 30*, MEKK2wt PB1 HTS 140*, MEKK3 PB1 HTS 101 and Lipid droplet -7.
Screening CN1CCN(C(=O)c2ccc(-c3cccs3)s2)CC1 returned MEKK2mut PB1 HTS -1, MEKK2wt PB1 HTS 101, MEKK3 PB1 HTS 99 and Lipid droplet 0.
Cn1c2ccccc2c(=O)c2ccc(C#Cc3ccc(N)cc3)cc21 was read as MEKK2mut PB1 HTS 8, MEKK2wt PB1 HTS 22* and MEKK3 PB1 HTS 102.
Screening CN(CCCNC(=O)c1cc2c(Cl)nc3ccccc3c2s1)Cc1ccccc1 returned MEKK2mut PB1 HTS 44, MEKK2wt PB1 HTS 193*, MEKK3 PB1 HTS 110 and Lipid droplet -26.
For CN(C)CCC(O)c1ccccc1 (stereo not drawn) the results were MEKK2mut PB1 HTS 2, MEKK2wt PB1 HTS -4.0*, MEKK3 PB1 HTS 93 and Lipid droplet -18.
Screening O=c1c2[nH]cnc2n(-c2cccc(Br)c2)c(=O)n1Cc1ccccc1 returned MEKK2mut PB1 HTS 11, MEKK2wt PB1 HTS 109 and MEKK3 PB1 HTS 113.
`Cc1c(C(c2ccc(F)cc2)c2c(C)n(C)n(-c3ccccc3)c2=O)c(=O)n(-c2ccccc2)n1C` gave MEKK2mut PB1 HTS 1, MEKK2wt PB1 HTS 101, MEKK3 PB1 HTS 100 and Lipid droplet -8.
Screening Cc1ccc(N/C=C2/Sc3ccccc3NC2=O)cc1 returned MEKK2mut PB1 HTS -3, MEKK2wt PB1 HTS 100, MEKK3 PB1 HTS 101 and Lipid droplet 10.
Screening C=CCn1c(SCC(=O)Nc2cc3oc4ccccc4c3cc2OC)nnc1-c1cnccn1 returned MEKK2mut PB1 HTS 11, MEKK2wt PB1 HTS 140* and MEKK3 PB1 HTS 110.
